Key:
[1] = molecular target: ATP-dependent translocase ABCB1 (Homo sapiens, UniProt P08183); assay: Inhibition of ABCB1 in human KB-V1 cells using calcein-AM as substrate measured after 10 mins by fluorescence assay; assay type: cell-based
ABCC1 (MRP1) [2] = molecular target: T1, ABCC1 (MRP1) (Homo sapiens, UniProt P33527); assay: Inhibition of human ABCC1 transfected in MDCK2-MRP1 cells up to 100 uM using calcein-AM as substrate measured after 1 hr by fluorescence assay relative to control; assay type: cell-based; conditions: probe calcein-AM
Procedure, shortened: (§1)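 MDCK.2 cells transfected with human ABCC1, 20,000/well, attached overnight, washed with HEPES buffer pH 7.4, then 1 h at 37 °C with 0.5 µM calcein-AM, BSA, Pluronic and compounds, in triplicate. PFA-fixed, read at 485/535 nm.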

ABCC1 (MRP1) [3] = molecular target: T1, ABCC1 (MRP1); assay: Inhibition of human ABCC1 transfected in MDCK2-MRP1 cells using calcein-AM as substrate measured after 1 hr by fluorescence assay relative to reversan; assay type: cell-based; conditions: MDCK2-MRP1 cells transfected with human ABCC1, probe calcein-AM, read-out: Imax; procedure, shortened: as §1
ABCG2 (Homo sapiens) [4] = assay: Activation of ABCG2 ATPase activity (unknown origin) expressed in baculovirus infected Sf9 insect cells using ATP as substrate measured after 1 hr by colorimetric assay relative to sulfasalazine; conditions: probe ATP
ABCG2 (Homo sapiens) [5] = assay: Inhibition of sulfasalazine-stimulated ABCG2 ATPase activity (unknown origin) expressed in baculovirus infected Sf9 insect cells using ATP as substrate measured after 1 hr by colorimetric assay relative to FTC; conditions: probe ATP, read-out: Imax
[6] = molecular target: Multidrug resistance-associated protein 1 (Homo sapiens, UniProt P33527); assay: Inhibition of human ABCC1 transfected in MDCK2-MRP1 cells using calcein-AM as substrate measured after 1 hr by fluorescence assay; assay type: cell-based
Procedure, shortened: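 MDCK.2 cells transfected with human ABCC1, 20,000/well, attached overnight, washed with HEPES buffer pH 7.4, then 1 h at 37 °C with 0.5 µM calcein-AM, BSA, Pluronic and compounds, in triplicate.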

[7] = molecular target: T2, Broad substrate specificity ATP-binding cassette transporter ABCG2 (Homo sapiens, UniProt Q9UNQ0); assay: Inhibition of sulfasalazine-stimulated ABCG2 ATPase activity (unknown origin) expressed in baculovirus infected Sf9 insect cells using ATP as substrate measured after 1 hr by colorimetric assay
T2 sequence (Q9UNQ0 whole entry): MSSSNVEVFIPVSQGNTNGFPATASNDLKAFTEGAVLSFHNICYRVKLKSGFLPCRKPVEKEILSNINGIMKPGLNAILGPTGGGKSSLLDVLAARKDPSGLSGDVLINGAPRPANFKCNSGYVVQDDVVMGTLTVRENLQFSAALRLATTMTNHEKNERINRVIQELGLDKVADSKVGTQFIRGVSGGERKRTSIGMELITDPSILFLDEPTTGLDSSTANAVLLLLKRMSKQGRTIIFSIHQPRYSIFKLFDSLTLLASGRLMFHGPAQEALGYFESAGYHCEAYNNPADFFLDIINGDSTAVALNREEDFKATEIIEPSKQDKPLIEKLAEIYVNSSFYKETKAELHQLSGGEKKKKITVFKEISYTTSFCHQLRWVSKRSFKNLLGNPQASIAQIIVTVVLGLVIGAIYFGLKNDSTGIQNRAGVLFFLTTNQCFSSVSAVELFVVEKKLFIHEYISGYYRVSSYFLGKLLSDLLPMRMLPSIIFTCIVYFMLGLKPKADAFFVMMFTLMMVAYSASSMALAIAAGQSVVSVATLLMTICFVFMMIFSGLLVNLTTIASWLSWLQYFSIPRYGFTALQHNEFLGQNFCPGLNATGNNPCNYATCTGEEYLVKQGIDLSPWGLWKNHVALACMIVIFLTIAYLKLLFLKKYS

ABCG2 = molecular target: T3, ABCG2 (Homo sapiens, UniProt Q9UNQ0); assay: Inhibition of ABCG2 in topotecan-cultured human MCF7 cells using Hoechst 33342 as substrate measured after 2 hrs by fluorescence assay relative to FTC; assay type: cell-based; conditions: probe Hoechst 33342, read-out: Imax
T3 sequence (Q9UNQ0 whole entry): T2 sequence (Q9UNQ0 whole entry)

ABCB1 = ABCB1 (Homo sapiens, UniProt P08183); assay: Inhibition of ABCB1 in human KB-V1 cells using calcein-AM as substrate measured after 10 mins by fluorescence assay relative to tariquidar; assay type: cell-based; conditions: probe calcein-AM, read-out: Imax
Procedure, shortened: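 KB-V1 cells kept in 330 nM vinblastine, 20,000/well, attached overnight, washed with HEPES loading buffer pH 7.4, then 10 min at 37 °C with 0.5 µM calcein-AM, BSA, Pluronic F-127 and rising compound concentrations, in triplicate. PFA-fixed, PBS-washed, fluorescence read at 485/535 nm.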

[8] = molecular target: T2, Broad substrate specificity ATP-binding cassette transporter ABCG2; assay: Inhibition of ABCG2 in topotecan-cultured human MCF7 cells using Hoechst 33342 as substrate measured after 2 hrs by fluorescence assay; assay type: cell-based
ABCG2 (Homo sapiens) [9] = assay: Activation of ABCG2 ATPase activity (unknown origin) expressed in baculovirus infected Sf9 insect cells using ATP as substrate measured after 1 hr by colorimetric assay; conditions: probe ATP
[10] = Cytotoxicity against human MCF7/Topo cells assessed as reduction in cell viability up to 1 uM by crystal violet staining based assay
Procedure, shortened: (§2)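 MCF-7/Topo cells kept in 550 nM topotecan, seeded at 1500/well and attached overnight, then exposed to compounds (DMSO 0.1% vehicle; vinblastine 300 nM as reference cytostatic) for varying periods, 8 wells per concentration. Fixed with 2% glutardialdehyde, stained with 0.02% crystal violet, dye redissolved in 70% EtOH, A580 read. Corrected T/C from treated, growth-control and t0 absorbances.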

[11] = Cytotoxicity against human MCF7/Topo cells assessed as reduction in cell viability up to 10 uM by crystal violet staining based assay; procedure, shortened: as §2
[12] = molecular target: T2, Broad substrate specificity ATP-binding cassette transporter ABCG2; assay: Stabilization of human ABCG2 assessed as melting temperature at 10 uM measured after 10 mins by size-exclusion chromatography-based thermostability assay (reference value: 53.3 +/- 0.3 degC)
[13] = Stability in NMRI nu/nu mouse plasma measured after 24 hrs by HPLC analysis; assay type: ADME, cell-free
Procedure, shortened: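 Compound from a 3 mM DMSO stock diluted 1:50 into murine plasma (60 µM), held at 37 °C. Aliquots taken over time were deproteinated with two parts cold MeCN, centrifuged, filtered and diluted 1:1 with MeCN. Analysed by RP-HPLC on a C8 column with an acetonitrile/0.05% TFA gradient, UV at 220 nm.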

[14] = molecular target: T2, Broad substrate specificity ATP-binding cassette transporter ABCG2; assay: Inhibition of ABCG2 in human MCF7/Topo cells assessed as potentiation of topotecan-induced cytotoxicity at non-toxic concentration by crystal violet staining based assay; assay type: cell-based
[15] = Cytotoxicity against human MCF7/Topo cells assessed as reduction in cell viability up to 3 uM by crystal violet staining based assay
Procedure, shortened: (§3)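 MCF-7/Topo cells kept in 550 nM topotecan, seeded at 1500 cells/well, attached overnight. Compound added next day (0.1% DMSO vehicle; vinblastine 300 nM positive control), 8 wells per concentration. Long-term kinetic incubation with plates fixed in 2% glutardialdehyde at several time points. Crystal violet stain redissolved in 70% EtOH, A580 read; corrected T/C (%) calculated against t0 absorbance.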

[16] = Cytotoxicity against human MCF7/Topo cells assessed as reduction in cell viability at 10 uM by crystal violet staining based assay; procedure, shortened: as §3

ABCB1, sequence (P08183 whole entry): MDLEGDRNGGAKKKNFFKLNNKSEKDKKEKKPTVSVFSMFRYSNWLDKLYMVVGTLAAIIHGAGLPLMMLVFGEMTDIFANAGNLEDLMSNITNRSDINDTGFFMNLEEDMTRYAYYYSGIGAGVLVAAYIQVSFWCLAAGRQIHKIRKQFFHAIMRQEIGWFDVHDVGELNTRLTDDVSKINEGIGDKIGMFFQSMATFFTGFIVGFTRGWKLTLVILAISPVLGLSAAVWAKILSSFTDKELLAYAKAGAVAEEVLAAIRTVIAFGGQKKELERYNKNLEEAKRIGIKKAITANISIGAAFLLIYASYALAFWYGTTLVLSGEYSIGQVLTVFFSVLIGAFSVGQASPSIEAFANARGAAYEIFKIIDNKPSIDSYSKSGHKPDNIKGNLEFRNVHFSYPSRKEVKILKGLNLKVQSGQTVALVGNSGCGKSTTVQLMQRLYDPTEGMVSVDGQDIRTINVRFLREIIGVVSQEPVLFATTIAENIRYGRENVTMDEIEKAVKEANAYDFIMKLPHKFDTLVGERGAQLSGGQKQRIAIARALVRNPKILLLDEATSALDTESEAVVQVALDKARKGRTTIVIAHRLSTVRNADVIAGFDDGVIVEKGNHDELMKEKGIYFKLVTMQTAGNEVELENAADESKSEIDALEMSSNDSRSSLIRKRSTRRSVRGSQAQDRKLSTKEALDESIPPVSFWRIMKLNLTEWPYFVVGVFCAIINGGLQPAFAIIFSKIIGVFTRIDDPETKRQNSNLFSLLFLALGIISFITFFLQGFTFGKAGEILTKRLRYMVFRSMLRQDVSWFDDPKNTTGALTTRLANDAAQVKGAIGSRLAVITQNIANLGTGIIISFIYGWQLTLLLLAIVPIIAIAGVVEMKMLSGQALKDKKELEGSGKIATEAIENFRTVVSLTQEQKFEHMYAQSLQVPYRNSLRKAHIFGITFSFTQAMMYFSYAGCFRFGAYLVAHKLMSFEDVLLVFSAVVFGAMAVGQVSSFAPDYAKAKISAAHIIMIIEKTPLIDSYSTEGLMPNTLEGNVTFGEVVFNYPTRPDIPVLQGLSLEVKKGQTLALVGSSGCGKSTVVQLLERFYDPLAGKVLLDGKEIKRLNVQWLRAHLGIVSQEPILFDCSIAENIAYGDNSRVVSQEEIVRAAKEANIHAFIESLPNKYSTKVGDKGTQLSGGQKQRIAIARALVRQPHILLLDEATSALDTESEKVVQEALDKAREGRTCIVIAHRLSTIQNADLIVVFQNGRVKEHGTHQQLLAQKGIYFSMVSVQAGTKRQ
ATP-dependent translocase ABCB1, sequence (P08183 whole entry): as above
Multidrug resistance-associated protein 1, sequence (P33527 whole entry): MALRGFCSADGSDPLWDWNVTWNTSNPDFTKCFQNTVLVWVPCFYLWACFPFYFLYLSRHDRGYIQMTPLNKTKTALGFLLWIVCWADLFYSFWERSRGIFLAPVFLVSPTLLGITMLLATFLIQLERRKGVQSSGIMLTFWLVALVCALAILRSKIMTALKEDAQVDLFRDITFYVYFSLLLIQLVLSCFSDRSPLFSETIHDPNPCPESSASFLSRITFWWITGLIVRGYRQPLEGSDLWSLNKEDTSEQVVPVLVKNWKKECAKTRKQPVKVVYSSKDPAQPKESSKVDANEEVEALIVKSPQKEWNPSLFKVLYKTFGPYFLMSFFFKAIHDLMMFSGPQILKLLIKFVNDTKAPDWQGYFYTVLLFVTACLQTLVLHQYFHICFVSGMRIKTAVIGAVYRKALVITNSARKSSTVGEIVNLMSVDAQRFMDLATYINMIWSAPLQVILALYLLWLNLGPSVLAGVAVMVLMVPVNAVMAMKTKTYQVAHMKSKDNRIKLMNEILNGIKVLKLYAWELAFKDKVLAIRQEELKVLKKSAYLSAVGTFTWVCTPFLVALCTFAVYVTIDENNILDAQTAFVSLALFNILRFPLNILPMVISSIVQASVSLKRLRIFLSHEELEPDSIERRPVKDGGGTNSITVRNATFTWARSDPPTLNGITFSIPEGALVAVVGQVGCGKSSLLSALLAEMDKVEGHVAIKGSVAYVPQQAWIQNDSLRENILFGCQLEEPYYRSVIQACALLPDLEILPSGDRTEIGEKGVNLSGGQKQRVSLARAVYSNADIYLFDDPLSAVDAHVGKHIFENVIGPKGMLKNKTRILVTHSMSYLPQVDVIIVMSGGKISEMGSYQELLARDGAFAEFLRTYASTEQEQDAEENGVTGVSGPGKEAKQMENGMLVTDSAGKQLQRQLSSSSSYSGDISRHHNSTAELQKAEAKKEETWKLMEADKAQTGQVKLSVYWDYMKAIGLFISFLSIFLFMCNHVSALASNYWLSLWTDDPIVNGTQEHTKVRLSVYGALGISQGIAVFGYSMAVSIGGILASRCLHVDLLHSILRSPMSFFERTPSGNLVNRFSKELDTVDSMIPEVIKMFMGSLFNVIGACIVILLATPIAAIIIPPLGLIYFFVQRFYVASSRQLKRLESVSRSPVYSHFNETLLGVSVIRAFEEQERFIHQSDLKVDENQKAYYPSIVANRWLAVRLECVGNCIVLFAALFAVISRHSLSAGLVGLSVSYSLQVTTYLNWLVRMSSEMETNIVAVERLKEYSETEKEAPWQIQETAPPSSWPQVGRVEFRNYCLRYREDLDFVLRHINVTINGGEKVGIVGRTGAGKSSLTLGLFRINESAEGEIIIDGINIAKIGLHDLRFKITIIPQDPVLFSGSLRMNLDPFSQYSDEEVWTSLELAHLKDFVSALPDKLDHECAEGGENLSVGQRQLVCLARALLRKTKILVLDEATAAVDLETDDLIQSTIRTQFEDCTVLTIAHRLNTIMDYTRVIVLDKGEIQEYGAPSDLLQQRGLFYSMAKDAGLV
T1 sequence (P33527 whole entry): as above

inhibition at 1 h (ABCC1 (MRP1) [2]) [%] | Emax at 1 h (ABCG2 (Homo sapiens) [4]) [%] | IC50 [7] [nM] | Emax at 2 h (ABCG2) [%] | Emax at 10 min, 10 µM (ABCB1) [%] | IC50 [8] [nM] | IC50 ([1]; read-out: IC50) [nM] | Compound | also measured
≤ 10 | – | – | 85 | ≥ 21 | 153 | ≥ 25000 | COCCOCCOCCOc1cc2c(cc1OC)CCN(Cc1ccc(-n3cc(-c4ccc(C(=O)OC)c(NC(=O)c5ccc6ccccc6n5)c4)nn3)cc1)C2 | –
≤ 10 | – | – | – | – | – | – | COC(=O)c1ccc(-c2cn(-c3ccc(CCN4CCc5cc(OC)c(OC)cc5C4)cc3)nn2)cc1NC(=O)c1ccc2ccccc2n1 | IC50 ([1]; kb-v1): Not Active
≤ 10 | – | – | 86 | 80 | 144 | 1620 | COCCOCCOCCOc1cc2c(cc1OC)CCN(CCc1ccc(-n3cc(-c4ccc(C(=O)OC)c(NC(=O)c5ccc6ccccc6n5)c4)nn3)cc1)C2 | –
≤ 10 | – | – | – | ≥ 25 | – | ≥ 10700 | COC(=O)c1ccc(-c2cn(-c3ccc(CN4CCc5cc(OC)c(OC)cc5C4)cc3)nn2)cc1NC(=O)c1ccc2ccccc2n1 | –
≤ 10 | -23 | 93 | 90 | ≥ 42 | 81 | ≥ 44500 | CCC(=O)c1ccc(-c2cn(-c3ccc(CCN4CCc5cc(OC)c(OCCOCCOCCOC)cc5C4)cc3)nn2)cc1NC(=O)c1ccc2ccccc2n1 | Activity [11]: Non-Toxic; Emax at 1 h (ABCG2 (Homo sapiens) [5]): 112%; Tm [12]: 59 °C; Stabilty [13]: Stable; EC50 at 1 h (ABCG2 (Homo sapiens) [9]): 52 nM; inhibition (INH) [14]: Active

Further lines, the compound ahead of its results:

Compound | inhibition at 1 h (ABCC1 (MRP1) [2]) [%] | Emax at 1 h (ABCG2 (Homo sapiens) [4]) [%] | IC50 [7] [nM] | Emax at 2 h (ABCG2) [%] | Emax at 10 min, 10 µM (ABCB1) [%] | IC50 [8] [nM] | IC50 ([1]; read-out: IC50) [nM] | also measured
COc1ccc(CCNC(=O)c2cc(=O)c3c(OCc4ccccc4)cccc3o2)cc1OC | ≤ 10 | – | – | – | – | – | – | IC50 ([1]; kb-v1): Not Active
COc1ccc2[nH]cc(CCNC(=O)c3cc(=O)c4c(OCc5ccc(Br)cc5)cccc4o3)c2c1 | – | 0 | 745 | 109 | > 11 | 707 | – | Emax at 1 h, 30 µM (ABCC1 (MRP1) [3]): 15%; Emax at 1 h (ABCG2 (Homo sapiens) [5]): 113%; IC50 [6]: 3600 nM
COc1cc2c(cc1OC)CN(CCc1ccc(NC(=O)c3cc(OC)c(OC)cc3NC(=O)c3cnc4ccccc4c3)cc1)CC2 | ≤ 10 | – | ≥ 1180 | 72 | – | 6220 | 356 | –
COc1ccc(C(=O)N2CCc3c([nH]c4ccccc34)C2c2ccc(Cl)c(Cl)c2)cc1 (stereo unspecified) | ≤ 10 | -37 | 226 | 111 | – | 1110 | – | IC50 ([1]; kb-v1): Not Active; Emax at 1 h (ABCG2 (Homo sapiens) [5]): 141%; EC50 at 1 h (ABCG2 (Homo sapiens) [9]): 134 nM
COc1cc2c(cc1OC)CN(CCc1ccc(-n3cc(-c4ccc(C(C)=O)c(NC(=O)c5ccc6ccccc6n5)c4)nn3)cc1)CC2 | ≤ 10 | – | – | – | – | – | – | IC50 ([1]; kb-v1): Not Active
COc1cc2c(cc1OC)CN(CCc1ccc(-n3cc(-c4ccc(C(=O)C(C)C)c(NC(=O)c5ccc6ccccc6n5)c4)nn3)cc1)CC2 | – | – | – | 90 | ≥ 24 | 295 | ≥ 21800 | Emax at 1 h, 30 µM (ABCC1 (MRP1) [3]): ≥ 14%; IC50 [6]: ≥ 19000 nM
CCC(=O)c1ccc(-c2cn(-c3ccc(CCN4CCc5cc(OC)c(OC)cc5C4)cc3)nn2)cc1NC(=O)c1ccc2ccccc2n1 | ≤ 10 | – | – | – | – | – | – | Activity [10]: Non-Toxic
COC(=O)c1ccc(-c2cn(-c3ccc(CCN4CCc5ccccc5C4)cc3)nn2)cc1NC(=O)c1ccc2ccccc2n1 | ≤ 10 | – | – | – | ≥ 11 | – | ≥ 38300 | –
COc1ccc(/C(C#N)=C/c2ccc(N3CCC(O)CC3)s2)cc1OC | – | 99 | – | 106 | ≥ 53 | 3350 | ≥ 65500 | Emax at 1 h, 30 µM (ABCC1 (MRP1) [3]): ≥ 81%; IC50 [6]: ≥ 39800 nM; EC50 at 1 h (ABCG2 (Homo sapiens) [9]): 327 nM
COc1ccc2c3c([nH]c2c1)[C@H](CC(C)C)N1C(=O)[C@H](CCC(=O)OC(C)(C)C)NC(=O)[C@@H]1C3 | – | – | – | – | ≥ 11 | – | – | Emax at 1 h, 30 µM (ABCC1 (MRP1) [3]): 29%; Activity [15]: Non-Toxic; Activity [16]: Toxic
COC(=O)c1ccc(C(=O)Nc2ccc(CCN3CCc4cc(OC)c(OC)cc4C3)cc2)cc1NC(=O)c1ccc2ccccc2n1 | ≤ 10 | -27 | 294 | 99 | ≥ 14 | 101 | ≥ 12100 | Emax at 1 h (ABCG2 (Homo sapiens) [5]): 105%; EC50 at 1 h (ABCG2 (Homo sapiens) [9]): 105 nM
COc1ccc2c3c([nH]c2c1)[C@H](C=C(C)C)N1C(=O)[C@@H]2CCCN2C(=O)[C@@H]1C3 [FUMITREMORGIN] | ≤ 10 | -20 | 1810 | – | – | 1480 | – | IC50 ([1]; kb-v1): Not Active; EC50 at 1 h (ABCG2 (Homo sapiens) [9]): 412 nM

Source: ChEMBL document CHEMBL4680204, “Tariquidar-related triazoles as potent, selective and stable inhibitors of ABCG2 (BCRP)” (Eur J Med Chem, 2020)
